Test results taken from ChEMBL document CHEMBL1123436, “Comparative toxicities and analgesic activities of three monomethylated analogues of acetaminophen” (J Med Chem, 1986).

Tests used:
[1] = (§1) Hepatotoxicity in Swiss-Webster Mice Caused by compound at 1000 mg/kg (i.p.) (phenobarbital pretreated animals)dose; assay type: functional, Mus musculus; conditions: route intraperitoneal
Summary of the method: (§2)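 Male Swiss-Webster mice (20 g), groups of 10. Sodium phenobarbital (80 mg/kg ip) was given 72, 60, 48 and 24 h before drug, then drug ip in saline. At 24 h: survivors counted, plasma ALT measured, and H&E liver sections scored for necrosis in survivors. Values are means ± SE.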

[2] = Hepatotoxicity in Swiss-Webster Mice Caused by compound at 1000 mg/kg (i.p.) (cobaltous chloride pretreated animals)dose; 9/10; assay type: functional, Mus musculus; conditions: route intraperitoneal
Summary of the method: (§3)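 Male Swiss-Webster mice (20 g), groups of 10. Cobaltous chloride (30 mg/kg ip) was given 48, 36, 24 and 12 h before drug, then drug ip in saline. At 24 h: survivors counted, plasma ALT measured, and H&E liver sections scored for necrosis in survivors. Values are means ± SE.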

[3] = Hepatotoxicity in Swiss-Webster Mice Caused by compound at 1000 mg/kg (i.p.) (phenobarbital pretreated animals)dose; 5/10; assay type: functional, Mus musculus; conditions: route intraperitoneal; summary of the method: as §2
[4] = test system: Mus musculus; test: Hepatotoxicity in Swiss-Webster Mice Caused by compound at 1000 mg/kg (i.p.) (cobaltous chloride pretreated animals)dose; assay type: functional, organism-based; set-up: dose 1000 mg/kg; summary of the method: as §3
[5] = test system: Mus musculus; test: (§4) Hepatotoxicity in Swiss-Webster Mice Caused by compound at 750 mg/kg (i.p.) dose; assay type: functional, organism-based; set-up: dose 750 mg/kg
Summary of the method: (§5)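 Male Swiss-Webster mice (20 g), groups of 10, were given a single ip dose of drug in saline with no pretreatment. Survivors were decapitated at 24 h and counted. Plasma ALT was measured, and liver sections (formalin-fixed, paraffin, H&E) were scored for necrosis severity in survivors. Values are means ± SE.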

[6] = test system: Mus musculus; test: Hepatotoxicity in Swiss-Webster Mice Caused by compound at 750 mg/kg (i.p.) dose; 10/10; assay type: functional; conditions: route intraperitoneal; summary of the method: as §5
[7] = test system: Mus musculus; test: Hepatotoxicity in Swiss-Webster Mice Caused by compound at 1000 mg/kg (i.p.) dose; 8/10; assay type: functional; conditions: route intraperitoneal; summary of the method: as §5
[8] = test system: Mus musculus; test: (§6) Hepatotoxicity in Swiss-Webster Mice Caused by compound at 1000 mg/kg (i.p.) dose; assay type: functional, organism-based; set-up: dose 1000 mg/kg; summary of the method: as §5
[9] = test system: Mus musculus; test: as §1; assay type: functional, organism-based; set-up: dose 1000 mg/kg; summary of the method: as §2
[10] = test system: Mus musculus; test: (§7) Hepatotoxicity in Swiss-Webster Mice Caused by compound at 1000 mg/kg (i.p.) (pipernonyl butoxide pretreated animals)dose; assay type: functional, organism-based; set-up: dose 1000 mg/kg
Summary of the method: (§8)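 Male Swiss-Webster mice (20 g), groups of 10. Piperonyl butoxide (neat, single 1360 mg/kg ip dose) was given 30 min before drug, then drug ip in saline. At 24 h: survivors counted, plasma ALT measured, and H&E liver sections scored for necrosis in survivors. Values are means ± SE.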

[11] = test system: Mus musculus; test: Hepatotoxicity in Swiss-Webster Mice Caused by compound at 1000 mg/kg (i.p.) (pipernonyl butoxide pretreated animals)dose; 10/10; assay type: functional; conditions: route intraperitoneal; summary of the method: as §8
[12] = organism: Mus musculus; test: Analgesic activity determined in mice using the Bradykinin-induced Writhing test; assay type: functional
Summary of the method: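 Male CD1 mice (15–20 g), test drug given orally 15 min before bradykinin ip (4 μg in 0.2 mL sterile water), then a second bradykinin injection (0.2 μg/0.1 mL) 15 min later. Writhing was scored over the next 10 min, with control groups of 10 mice. ED50 was derived by log-probit analysis from at least five doses, with 95% limits.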

[13] = test system: Mus musculus; test: as §7; assay type: functional; conditions: route intraperitoneal; summary of the method: as §8
[14] = test system: Mus musculus; test: as §6; assay type: functional; conditions: route intraperitoneal; summary of the method: as §5
[15] = test system: Mus musculus; test: as §4; assay type: functional; conditions: route intraperitoneal; summary of the method: as §5

CC(=O)Nc1ccc(O)cc1C
Hepatic necrosis in survivors [1]: 3.4
Survivors at 24 h [2]: 9
Survivors at 24 h [3]: 5
Plasma ALT at 24 h [4]: 40 mU ml-1
Plasma ALT at 24 h [5]: 690 mU ml-1
Survivors at 24 h [6]: 10
Survivors at 24 h [7]: 8
Plasma ALT at 24 h [8]: 2110 mU ml-1
Plasma ALT at 24 h [9]: 3920 mU ml-1
Plasma ALT at 24 h [10]: 75 mU ml-1
Survivors at 24 h [11]: 10
ED50 [12]: 177 mg/kg
Hepatic necrosis in survivors [13]: 0
Hepatic necrosis in survivors [14]: 1.75
Hepatic necrosis in survivors [15]: 0.8
